# Experimental data collected from several papers.
# Each line is one published result; the experiments were not run side by side.
# Organism: Escherichia coli
SMILES,assay,test system,setting,endpoint,value
CC(C)Oc1c(NC(=O)c2ccc(NC(=O)[C@H](CC(N)=O)NC(=O)c3ccc(NC(=O)c4ccc(C#N)cc4)cc3)cc2)ccc(C(=O)N[C@@H]2CONC2=O)c1O,microbial growth,DSM1116,,MIC,> 64 µg/mL
O=C1C=C(OCc2cn(-c3ccccc3)nn2)C(=O)c2ccccc21,"microbial growth, broth dilution",ATCC25922,,IC50,99.5 µg/mL
CCCCCCCCCCCCCC(O)CC(O)CO (stereo not drawn),"microbial growth, broth dilution",ATCC35218,,IC50,> 200 µg/mL
Cc1ccc(-n2cc(COc3cc(C(C)C)ccc3C)nn2)cc1,"microbial growth, broth dilution",ATCC25922,,IC50,289 µg/mL
N=C(N)c1ccc(OCCS(=O)(=O)CCOc2ccc(C(=N)N)cc2)cc1,"microbial growth, broth dilution",BW25113,,MIC,> 200 µg/mL
CC(C)Oc1c(NC(=O)c2ccc(NC(=O)[C@H](CC(N)=O)NC(=O)c3ccc(CCNC(=O)c4ccc(C#N)cc4)cc3)cc2)ccc(C(=O)Nc2ccc(C(=O)O)cc2)c1O,microbial growth,DSM1116,,MIC,0.25 µg/mL
Cc1ccc2nc(-c3ccc([N+](=O)[O-])cc3)[nH]c2c1,"microbial growth, broth dilution",ATCC25922,,MIC,64 µg/mL
CC(C)c1ccc(O)c(=O)cc1,"microbial growth, broth dilution",ATCC35218,,MIC80,58.1 µM
COc1ccc(-n2cc(COc3cccc4cccnc34)nn2)cc1,"microbial growth, broth dilution",ATCC25922,,IC50,376 µg/mL
N=C(N)c1ccc(OCCC(CCOc2ccc(C(=N)N)cc2)c2ccccc2)cc1 (stereo not drawn),"microbial growth, broth dilution",ATCC25922,,MIC,> 200 µg/mL
O=c1cccccc1SSc1cccccc1=O,"microbial growth, broth dilution",ATCC35218,,MIC80,19.8 µM
COc1cc(C=Cc2cc(-c3ccccc3)nc(O)n2)ccc1O,"microbial growth, disc diffusion",ATCC25922,500 µg/mL,inhibition zone,19.7 mm
O=C(O)c1cn(C2CC2)c2cc(N3CCNCC3)c(F)cc2c1=O,microbial growth,SG458,1000 µg/mL,inhibition zone,28.5 mm
CC1(C)S[C@@H]2[C@H](NC(=O)C(C(=O)O)c3ccccc3)C(=O)N2[C@H]1C(=O)O (stereo partly drawn),"microbial growth, well diffusion",BW25113,200 µM,inhibition zone,15 mm
COc1ccc(-n2cc(COC3=CC(=O)c4ccccc4C3=O)nn2)cc1,"microbial growth, broth dilution",ATCC25922,,IC50,314 µg/mL
CCCc1ccsc1-c1ccc(O)c(O)c1,microbial growth,AS19,10 h,IC50,15.4 µM
CC(C)CC1NC(=O)C(C(=O)NC(C(=O)NC2C(=O)N3C2SC(C)(C)C3C(=O)O)c2ccccc2)=C1O (stereo not drawn),"microbial growth, well diffusion",BW25113,200 µM,inhibition zone,9 mm
Cc1ccc(C(C)C)cc1OCc1cn(-c2ccc(Cl)cc2)nn1,"microbial growth, broth dilution",ATCC25922,,IC50,655 µg/mL
N=C(N)c1ccc(OCCSCCOc2ccc(C(=N)N)cc2)cc1,"microbial growth, broth dilution",BW25113,,MIC,> 200 µg/mL
Cc1sc(C)c(-c2ccc(O)c(O)c2)c1Br,microbial growth,AS19,10 h,IC50,10.8 µM
COc1c(C)c(OS(=O)(=O)c2ccc3ccccc3c2)c(C)c(OS(=O)(=O)c2ccc3ccccc3c2)c1C(=O)/C=C/c1ccccc1,"microbial growth, well diffusion",ATCC25922,5 µg/mL,inhibition zone,12 mm
Cc1ccc2nc(-c3ccco3)[nH]c2c1,"microbial growth, broth dilution",ATCC25922,,MIC,128 µg/mL
COc1cc(C=CC(=O)CC(c2ccc(N(C)C)cc2)n2ccnc2)ccc1O (stereo not drawn),"microbial growth, disc diffusion",ATCC25922,250 µg/mL,inhibition zone,8 mm
O=[N+]([O-])c1ccc(-n2cc(COc3cccc4cccnc34)nn2)cc1,"microbial growth, broth dilution",ATCC25922,,IC50,664 µg/mL
C[C@H]1NCc2cc(-c3ccc4c(=O)c(C(=O)O)cn(C5CC5)c4c3OC(F)F)ccc21,"microbial growth, broth dilution",,,MIC50,≤ 0.03 µg/mL
COc1cc(C=CC(=O)CC(c2ccc([N+](=O)[O-])cc2)n2ccnc2)ccc1O (stereo not drawn),"microbial growth, disc diffusion",ATCC25922,500 µg/mL,inhibition zone,10.3 mm
CCOC(=O)c1c(N)csc1-c1cn(-c2ccccc2)nc1-c1ccc(C)cc1,"microbial killing, broth dilution",,,MBC,0.125 µg/mL
N=C(N)c1cccc(OCc2ccc(COc3cccc(C(=N)N)c3)cc2)c1,"microbial growth, broth dilution",ATCC25922,,MIC,200 µg/mL
O=C(N[C@H](CO)[C@H](O)c1ccc([N+](=O)[O-])cc1)C(Cl)Cl,microbial growth,ATCC25922,,MIC90,0.98 µg/mL
COc1c(C)c(OC(C)=O)c(C)c(O)c1C(=O)/C=C/c1ccccc1,"microbial killing, broth dilution",ATCC25922,,MBC,> 5000 µg/mL
O=C(N/N=C/c1ccc([N+](=O)[O-])o1)c1ccc(O)cc1,microbial growth,ATCC25922,,MIC90,0.49 µg/mL
CC(C)Oc1c(NC(=O)c2ccc(NC(=O)[C@H](CC(N)=O)NC(=O)c3ccc(NC(=O)c4ccc(C#N)cc4)cc3)cc2)ccc(C(=O)Nc2ccncc2)c1O,microbial growth,DSM1116,,MIC,> 64 µg/mL
COc1c(C)c(OC(C)=O)c(C)c(OC(C)=O)c1C(=O)/C=C/c1ccccc1,"microbial killing, broth dilution",ATCC25922,,MBC,> 5000 µg/mL
CC1(C)S[C@@H]2[C@H](NC(=O)[C@H](N)c3ccccc3)C(=O)N2[C@H]1C(=O)O,"microbial growth, well diffusion",BW25113,200 µM,inhibition zone,14 mm
CCCCS(=O)(=O)Oc1cccc2cccnc12,"microbial growth, broth dilution",ATCC25922,,IC50,194 µg/mL
O=C(O)c1cn(C2CC2)c2cc(N3CCNCC3)c(F)cc2c1=O,"microbial growth, disc diffusion",,"100 µg/mL, 24 h",inhibition zone,17 mm
COc1ccc(-c2nc3ccc(C)cc3[nH]2)cc1OC,"microbial growth, broth dilution",ATCC25922,,MIC,64 µg/mL
Cc1ccc(C(C)C)cc1OCc1cn(-c2ccc(S(N)(=O)=O)cc2)nn1,"microbial growth, broth dilution",ATCC25922,,IC50,289 µg/mL
COc1c(N2C[C@@H]3CCCN[C@@H]3C2)c(F)cc2c(=O)c(C(=O)O)cn(C3CC3)c12,microbial growth,ATCC25922,,MIC90,0.06 µg/mL
O=C(Sc1cccccc1=O)c1ccccc1C(F)(F)F,"microbial growth, broth dilution",ATCC35218,,MIC80,19.8 µM
Cc1ccc2nc(-c3cc(Br)ccc3O)[nH]c2c1,"microbial growth, broth dilution",ATCC25922,,MIC,64 µg/mL
CCCCCC(=O)Oc1c(C)c(O)c(C(=O)/C=C/c2ccccc2)c(OC)c1C,"microbial killing, broth dilution",ATCC25922,,MBC,> 5000 µg/mL
